XiGFP reactiv: activators of inactive X chromosome reactivation, primary screen, imaging, XiGFP fibroblasts, GFP high-content imaging, set 2; activation, % at 7.58 µM; XiGFP mouse fibroblasts, % GFP-positive cells imaging, 3 d; cells co-treated with 5-aza-dC sensitizer; scaled so ellipticine positive control = 100%; 0.055% of 360,000 active;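 active = mean normalized replicate activation at least 10% and every replicate at or above 10%; inconclusive = only one of the two criteria met; inactive = mean below 10% and not all replicates reach 10%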;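 also: 0% = median of on-plate neutral control wells and 100% = ellipticine 6 µM median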
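Assay system: SV40-immortalized XiGFP fibroblast cells, line 68-5-11; buffer or medium: DMEM plus 5-aza-dC sensitizer; compound: one concentration, pinned; timing: compounds 3 days, fix/stain 15 min at room temperature; benchmarks: positive control ellipticine, 6 µM final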
E-selectin induc: E-selectin induction in HUVECs, primary screen, imaging, HUVEC, immunofluorescence imaging, single point | P16581 | normalized: neutral wells 0, TNF-alpha wells 100 | activation, % at 7.58 µM | 0.37% of 260,000 active | AID 686992, 2013;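 active = mean E-selectin-positive cell signal at least 10% of the positive control, reached in at least 60% of replicates, without over 20% cell loss; inconclusive = no rule given, readout overlaps actives, possibly toxicity-flagged; inactive = the rest, including those meeting only one limit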
Target sequence (P16581 whole entry, looked up): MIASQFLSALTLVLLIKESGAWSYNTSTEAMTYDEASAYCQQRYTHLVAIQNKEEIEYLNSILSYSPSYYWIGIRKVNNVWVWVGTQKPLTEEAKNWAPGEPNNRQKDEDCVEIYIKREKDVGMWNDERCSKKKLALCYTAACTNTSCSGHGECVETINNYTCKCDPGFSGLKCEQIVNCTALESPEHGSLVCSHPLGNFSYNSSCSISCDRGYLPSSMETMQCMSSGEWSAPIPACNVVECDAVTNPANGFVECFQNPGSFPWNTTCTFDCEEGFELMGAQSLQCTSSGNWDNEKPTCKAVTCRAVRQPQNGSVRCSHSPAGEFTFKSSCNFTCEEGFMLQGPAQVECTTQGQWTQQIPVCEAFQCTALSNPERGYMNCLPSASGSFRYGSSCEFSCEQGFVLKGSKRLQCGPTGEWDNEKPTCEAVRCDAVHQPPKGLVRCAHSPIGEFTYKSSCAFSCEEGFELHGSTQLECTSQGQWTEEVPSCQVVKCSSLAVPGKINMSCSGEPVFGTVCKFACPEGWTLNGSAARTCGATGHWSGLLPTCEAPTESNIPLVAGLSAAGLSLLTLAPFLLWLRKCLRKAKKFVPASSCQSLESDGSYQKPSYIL
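Test system: HUVEC; input: 3,000 HUVEC/well; measured by: immunofluorescence imaging; read-out: % PE-positive cells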
CFTR F508del cor: F508del CFTR correction, initial screen, CFBE line, single point | activity (quench increase), % at 7.58 µM | 0.36% of 350,000 active | CFBE cells, YFP halide quenching; stimulated with forskolin plus potentiator P3; % fluorescence drop versus neutral controls;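 active = mean added fluorescence quench of at least 8% versus neutral control, with both replicates also reaching 8%; inconclusive = only one of the mean or replicate conditions met; inactive = mean below 8% and not both replicates reaching 8%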;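 also: cells transiently co-express mutant CFTR-F508del with the halide-sensitive YFP; corrector assay measuring rescue of mutant channel to the surface after 24 h compound exposure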
Active calls of the source: *; ? = inconclusive; · = not tested or not shown; ! = a repeat was not active. Most compounds without a hit are left out; they make up all but 0.61% or so of the library.

SMILES | XiGFP reactiv | E-selectin induc | CFTR F508del cor
CCOc1ccc(S(=O)(=O)N2CCOCC2)cc1NC(=O)CSCC(=O)Nc1ccc(OC)cc1 | 0.0 | -0.3 | 19.8*
C[C@@H]1CN([C@H](C)CO)S(=O)(=O)c2ccc(C#CC(C)(C)O)cc2O[C@H]1CN(C)C(=O)C1CC1 | -0.3 | 1.1 | -1.8
CC(C)NC(=O)Nc1cccc2c1O[C@@H](CN(C)S(=O)(=O)c1ccccc1)[C@@H](C)CN([C@H](C)CO)C2=O | 0.9 | 8.0 | -2.1
O=C1c2ccc3c4c(ccc(c24)C(=O)N1CCCCO)C(=O)N(CCCCO)C3=O | 0.0 | 0.4 | 18.2*
CC(C)NC(=O)N(C)C[C@H]1Oc2c(NC(=O)c3ccc(-c4nccs4)cc3)cccc2C(=O)N([C@@H](C)CO)C[C@H]1C | -0.1 | 64.6*! | 1.9
COc1ccc2c3c(n(C)c2c1)[C@H](CO)N(C(C)=O)CC31CN(Cc2ccccc2OC)C1 | 0.3 | -0.1 | 0.3
C[C@H](NC(=O)C[C@H]1CC[C@@H]2[C@H](COC[C@@H](O)CN2C)O1)c1ccccc1 | 0.0 | -0.1 | 0.2
O=C(CSc1nc(=O)n2ccccc2n1)N1CCCc2ccccc21 | -0.1 | 32.0* | 1.8
O=c1cc(-c2ccc(O)c(O)c2)oc2cc(O)cc(O)c12 | 0.1 | 0.0 | 8.0*
C[C@@H]1CN([C@H](C)CO)S(=O)(=O)c2ccc(C#Cc3ccncc3)cc2O[C@H]1CN(C)C(=O)C1CC1 | 0.1 | -0.6 | -2.6
CN(C)CCCNC(=O)C[C@@H]1CC[C@@H]2[C@H](COc3ccc(NC(=O)c4ccc5c(c4)OCO5)cc3C(=O)N2C)O1 | 0.0 | 0.0 | 2.0
C[C@@H](NC(=O)[C@@H]1[C@@H](CO)[C@@H]2Cn3c(cccc3=O)[C@H]1N2Cc1ccncc1)c1ccccc1 | 0.4 | -0.5 | -2.9
c1ccc(Cc2cc[n+](Cc3ccccn3)cc2)cc1 | 0.1 | 45.2* | -2.2
COc1ccc([C@@H]2[C@@H]3C(=O)N(C(C)(C)C)C(=O)[C@@H]3[C@]3(Cc4ccccc4)C(=O)N(c4ccc(C(F)(F)F)cc4)C(=O)N23)cc1 | 0.0 | · | 9.0*
COc1ccc(OCCN2CCN(S(=O)(=O)c3ccccc3C#N)CC2)cc1 | -0.1 | · | 0.9
COc1ccc(NC(=O)N(C)C[C@@H]2Oc3c(NS(=O)(=O)c4ccc(Cl)cc4)cccc3C(=O)N([C@H](C)CO)C[C@H]2C)cc1 | -1.1 | 0.0 | -3.9
COc1ccc([N+](=O)[O-])cc1Nc1c2ccccc2nc2ccccc12 | 1.3 | 3.7 | 13.2*
O=C(NC1CCC1)[C@@H]1[C@@H](CO)[C@@H]2Cn3c(ccc(-c4ccncc4)c3=O)[C@@H]2N1CC1CC1 | 0.0 | -0.4 | 0.3
CN1C(=CC=C2C=C(I)C(=O)C(I)=C2)C(C)(C)c2ccccc21 | -0.2 | 163.2* | 9.6*
CCN(CC)CCNc1ccc(CO)c2oc3cc(Cl)ccc3c(=O)c12 | 0.0 | · | 9.0*
CCN1CCN(Cc2ccc(NC(=O)c3cc(NC(=O)N4CCNC4=O)cc(OC)c3)cc2C(F)(F)F)CC1 | 0.3 | 0.0 | 6.2
O=C(CN(C1CCCCC1)S(=O)(=O)c1ccccc1)NCC1CCCO1 (centres undefined) | 0.0 | · | -1.0
O=C(COc1ccc(Br)cc1CO)Nc1ccc(S(=O)(=O)N2CCCC2)cc1 | 0.1 | 0.3 | -0.4
CCN(CC)CCCNc1nc2ccccc2c2[nH]c3ccc(OC)cc3c12 | 0.0 | 0.5 | 16.8*
C/C=C/c1ccccc1[C@H]1[C@@H](CO)N(S(=O)(=O)c2cccc(F)c2)[C@H]1C#N | 0.0 | -0.1 | -0.9
SMILES | XiGFP reactiv | E-selectin induc | CFTR F508del cor
CC(=O)N1CCc2c(sc(NC(=O)C3CC3)c2-c2nc3ccccc3s2)C1 | 3.0 | 0.2 | -1.0
COc1cccc(CNC(=O)C[C@@H]2CC[C@H](NS(=O)(=O)c3ccccc3OC)[C@H](CO)O2)c1 | 1.2 | -0.3 | 0.8
Cn1c(=O)c([N+](=O)[O-])c(-n2ccnc2)c2ccccc21 | 0.1 | 4.1 | 2.0
C[C@@H]1CN([C@H](C)CO)C(=O)c2cc(C#C[C@@H](C)O)cnc2O[C@H]1CN(C)Cc1cccc(F)c1 | 0.2 | -0.2 | -1.2
CCOc1ccc(NC(=O)c2ccccc2NC(=O)CNC2CCCC(C)C2C)cc1 (centres undefined) | 0.0 | 0.5 | 10.6*
OC[C@@H]1Nc2ccc(C#Cc3ccccc3)cc2[C@@H]2[C@H]1CCN2Cc1nccs1 | 0.0 | 2.4 | 2.7
